≈ marks a conversion by molar mass, not a printed value.
Key:
Type in all cases: functional
[1] = system: Haemophilus influenzae; test: Antimicrobial activity against Haemophilus influenzae CDS01 mutant with acrB insertional inactivation by broth microdilution method
In short: (§1)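 MIC by CLSI broth microdilution, twofold serial dilutions in HTM broth.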

[2] = system: Haemophilus influenzae; test: Antimicrobial activity against Haemophilus influenzae NB65044 by broth microdilution method; in short: as §1
[3] = system: Haemophilus influenzae; test: Antimicrobial activity against Haemophilus influenzae CDS40 mutant with acrB insertional inactivation by broth microdilution method; in short: as §1
[4] = system: Haemophilus influenzae; test: Antimicrobial activity against Haemophilus influenzae CDS23 mutant overexpressing Def by broth microdilution method; in short: as §1

SMILES	MIC [1] [µg/mL]	MIC [2] [µg/mL]	MIC [3] [µg/mL]	MIC [4] [µg/mL]
CCCC[C@H](CN(O)C=O)C(=O)N1CCC[C@H]1C(=O)Nc1ccc(F)c[n+]1[O-]	0.25 (≈ 0.631 µM)	4 (≈ 10.1 µM)	4 (≈ 10.1 µM)	64 (≈ 161 µM)
CCC[C@@H]1C[C@@H](C(=O)N[C@@H]([C@H]2O[C@H](SC)[C@H](O)[C@@H](O)[C@H]2O)[C@H](C)Cl)N(C)C1 [CLINDAMYCIN]	0.5 (≈ 1.18 µM)	8 (≈ 18.8 µM)	0.5 (≈ 1.18 µM)	4 (≈ 9.41 µM)
CN(C)[C@@H]1C(O)=C(C(N)=O)C(=O)[C@@]2(O)C(O)=C3C(=O)c4c(O)cccc4[C@@](C)(O)[C@H]3C[C@@H]12 [TETRACYCLINE]	0.5 (≈ 1.13 µM)	0.5 (≈ 1.13 µM)	0.5 (≈ 1.13 µM)	0.5 (≈ 1.13 µM)

Reference: ChEMBL document CHEMBL1142096, “Reduced susceptibility of Haemophilus influenzae to the peptide deformylase inhibitor LBM415 can result from target protein overexpression due to amplified chromosomal def gene copy number” (2007)
